Measurements from ChEMBL document CHEMBL1126276, “Synthesis and antimalarial properties of 1-imino derivatives of 7-chloro-3-substituted-3,4-dihydro-1,9(2H,10H)-acridinediones and related structures” (J Med Chem, 1992).
Values joined by “and” are separate entries in the source; they are usually repeats but may differ in a detail not shown here. Equal values may be shown once.

Columns and labels:
Type in all cases: functional
Plasmodium berghei [1] = assay: Antimalarial activity in Plasmodium berghei infected mice (Mus musculus) after 160 mg/kg subcutaneous dose
In short: (§1)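 […] in mice infected with a normal drug-sensitive P. berghei strain. Compound dissolved or suspended in sesame or peanut oil, given as a single subcutaneous dose 72 h postinfection.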

Plasmodium berghei [2] = assay: Antimalarial activity Plasmodium berghei infected mice (Mus musculus) after 640 mg/kg subcutaneous dose; in short: as §1
Plasmodium berghei [3] = assay: Antimalarial activity in Plasmodium berghei infected mice (Mus musculus) after 40 mg/kg subcutaneous dose; in short: as §1
Plasmodium berghei [4] = assay: Antimalarial activity in Plasmodium berghei infected mice (Mus musculus) after 20 mg/kg subcutaneous dose; in short: as §1
Plasmodium berghei [5] = assay: (§2) Antimalarial activity in Plasmodium berghei infected mice (Mus musculus) after 80 mg/kg subcutaneous dose; in short: as §1
Plasmodium berghei [6] = assay: Antimalarial activity in Plasmodium berghei infected mice (Mus musculus) after subcutaneous 640 mg/kg dose
In short: (§3)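 Normal drug-sensitive P. berghei strain in mice. Compound dissolved or suspended in sesame or peanut oil, given parenterally as a single subcutaneous dose 72 h postinfection.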

Plasmodium berghei [7] = assay: Antimalarial activity in Plasmodium berghei infected mice (Mus musculus) after subcutaneous 160 mg/kg dose; in short: as §3
Plasmodium berghei [8] = assay: Antimalarial activity in Plasmodium berghei infected mice (Mus musculus) after subcutaneous 320 mg/kg dose; in short: as §3
Plasmodium berghei [9] = assay: as §2; in short: as §3; remark: listed apart in the source

| Structure (SMILES) | Delta mean survival time (Plasmodium berghei [1]) | Delta mean survival time (Plasmodium berghei [2]) | Delta mean survival time (Plasmodium berghei [3]) | Delta mean survival time (Plasmodium berghei [4]) | Delta mean survival time (Plasmodium berghei [5]) | No. of cured mice (Plasmodium berghei [6]) | No. of cured mice (Plasmodium berghei [7]) | No. of cured mice (Plasmodium berghei [8]) | No. of cured mice (Plasmodium berghei [9]) | Delta mean survival time (Plasmodium berghei [2]; 640 mg/kg) |
| --- | --- | --- | --- | --- | --- | --- | --- | --- | --- | --- |
| O=C1CC(c2ccc(C(F)(F)F)cc2)Cc2nc3ccc(I)cc3c(O)c21 (stereo not drawn) | 0.4 | 0.4 | 0.2 |  |  |  |  |  |  |  |
| Cc1ccc(C2CC(=O)c3c(n(O)c4ccc(Cl)cc4c3=O)C2)cc1 (stereo not drawn) | 3.1 | 6.9 | 0.6 | 0.8 | 2.8 |  |  |  |  |  |
| COc1ccc(C2C/C(=N\CCCN(C)C)c3c(nc4ccc(Cl)cc4c3O)C2)cc1 (stereo not drawn) | 4.5 | 11.2 | 0.5 |  |  | 1 |  |  |  |  |
| COc1ccccc1C1C/C(=N\CCCN(C)C)c2c(nc3ccc(Cl)cc3c2O)C1 (stereo not drawn) | 6.7 | 6.4 | 1.7 |  |  | 2 |  |  |  |  |
| CN(C)CCC/N=C1\CC(c2ccc(C3CCCCC3)cc2)Cc2nc3ccc(Cl)cc3c(O)c21 (stereo not drawn) | 10.3 | 9.6 | 7 | 2.8 | 7.2 | 3 | 2 | 5 |  |  |
| O=C1CC(c2ccc(C3CCCCC3)cc2)Cc2c1c(=O)c1cc(Cl)ccc1n2O (stereo not drawn) | 1.3 | 4.1 | 0.9 |  |  |  |  |  |  |  |
| O=C1CC(c2ccccc2C(F)(F)F)Cc2c1c(=O)c1cc(Cl)ccc1n2O (stereo not drawn) | 4.5 | 8.3 | 2.7 | 0.6 |  |  |  |  |  |  |
| CCC1C(=O)c2c(nc3ccc(Cl)cc3c2O)CC1c1ccc(C(F)(F)F)cc1 (stereo not drawn) | 1.2 | 1.6 | 0.6 |  |  |  |  |  |  |  |
| Cc1ccc(C2CC(=O)c3c(nc4ccc(Cl)cc4c3O)C2)cc1 (stereo not drawn) | 8.7 | 11.7 | 3.9 |  |  | 2 | 2 |  |  |  |
| O=C1CC2(CCCCC2)Cc2c1c(=O)c1cc(Cl)ccc1n2O | 0.2 | 0 | 0 |  |  |  |  |  |  |  |
| O=C1c2c(nc3ccc(Cl)cc3c2O)CC(c2ccc(Cl)c(Cl)c2)C1c1ccccc1 (stereo not drawn) | 0.4 | 1.4 | 0 |  |  |  |  |  |  |  |
| O=C1CC(c2ccc(C(F)(F)F)cc2)Cc2nc3ccc([N+](=O)[O-])cc3c(O)c21 (stereo not drawn) | 2.8 | 6.9 | 4.1 | 0.7 |  | 1 |  |  |  |  |
| CCCCCCn1c2c(c(=O)c3cc(Cl)ccc31)C(=O)CC(c1ccc(C(F)(F)F)cc1)C2 (stereo not drawn) | 0 | 0.1 | 0.1 |  |  |  |  |  |  |  |
| O=C1CC(c2ccc([N+](=O)[O-])cc2)Cc2nc3ccc(Cl)cc3c(O)c21 (stereo not drawn) | 4.6 | 13.3 | 0.8 |  |  | 2 |  |  |  |  |
| O=C1CC(c2ccc(C3CCCCC3)cc2)Cc2nc3ccc(Cl)cc3c(O)c21 (stereo not drawn) | 0.2 | 1.6 | 0.2 |  |  |  |  |  |  |  |
| CCN(CCO)CCC/N=C1\CC(c2ccc(Cl)c(Cl)c2)Cc2c1c(=O)c1cc(Cl)ccc1n2O (stereo not drawn) | 10.1 |  | 8.6 |  | 9.6 | 5 | 3 | 5 | 1 |  |
| CN(C)CCC/N=C1\CC(c2cccc(C(F)(F)F)c2)Cc2nc3ccc(Cl)cc3c(O)c21 (stereo not drawn) |  |  | 6.6 |  | 14.6 | 5 | 5 | 5 | 1 |  |

| Structure (SMILES) | Delta mean survival time (Plasmodium berghei [1]) | Delta mean survival time (Plasmodium berghei [2]) | Delta mean survival time (Plasmodium berghei [3]) | Delta mean survival time (Plasmodium berghei [4]) | Delta mean survival time (Plasmodium berghei [5]) | No. of cured mice (Plasmodium berghei [6]) | No. of cured mice (Plasmodium berghei [7]) | No. of cured mice (Plasmodium berghei [8]) | No. of cured mice (Plasmodium berghei [9]) | Delta mean survival time (Plasmodium berghei [2]; 640 mg/kg) |
| --- | --- | --- | --- | --- | --- | --- | --- | --- | --- | --- |
| O=c1c2c(n(O)c3ccc(Cl)cc13)CC(c1cccc(C(F)(F)F)c1)C/C2=N\CCCN1CCCC1 (stereo not drawn) | 9.6 | 25.6 | 6.2 |  | 6 | 4 | 3 | 5 |  |  |
| CC1C(=O)c2c(nc3ccc(Cl)cc3c2O)CC1c1ccc(C(F)(F)F)cc1 (stereo not drawn) | 12.8 | 8.8 | 5.7 | 3.9 | 7.5 | 4 | 2 | 5 |  |  |
| Cn1c2c(c(=O)c3cc(Cl)ccc31)C(=O)CC(c1ccc(Cl)c(Cl)c1)C2 (stereo not drawn) | 0.6 | 0.2 | 0 |  |  |  |  |  |  |  |
| O=C1CC(c2ccc(Cl)cc2Cl)Cc2nc3c(Cl)ccc(Cl)c3c(O)c21 (stereo not drawn) | 0.3 | -0.1 | 0.1 |  |  |  |  |  |  |  |
| COc1ccc(C2CC(=O)c3c(nc4ccc(Cl)cc4c3O)C2)cc1 (stereo not drawn) | 0.1 | -0.1 | -0.1 |  |  |  |  |  |  |  |
| O=C1CC(c2ccccc2Cl)Cc2c1c(=O)c1cc(Cl)ccc1n2O (stereo not drawn) | 4.5 | 9 | 4.6 | 1.7 |  | 4 | 1 |  |  |  |
| O=C1c2c(nc3ccc(Cl)cc3c2O)CCC1c1ccccc1 (stereo not drawn) | 0 | 0 | 0.2 |  | 0 |  |  |  |  |  |
| CN(C)CCC/N=C1\CC(c2ccncc2)Cc2c1c(=O)c1cc(Cl)ccc1n2O (stereo not drawn) | 0 | 1.4 | 0 |  |  |  |  |  |  |  |
| CCN(CC)CCC/N=C1\CC(c2cc(OC)c(OC)c(OC)c2)Cc2c1c(=O)c1cc(Cl)ccc1n2O (stereo not drawn) | 0.7 | 6.1 | 0.4 |  |  |  |  |  |  |  |
| O=C1CC(c2ccncc2)Cc2c1c(=O)c1cc(Cl)ccc1n2O (stereo not drawn) | 0.2 | 2 | 0 |  |  |  |  |  |  |  |
| O=C1CC(c2ccccc2Cl)Cc2nc3ccc(Cl)cc3c(O)c21 (stereo not drawn) | 0.4 | 9.6 | 2.7 | 1.5 | 5.5 | 1 | 1 |  |  |  |
| O=C1CC(c2ccc(C(F)(F)F)cc2)Cc2c1c(=O)c1c(Cl)c(Cl)ccc1n2O (stereo not drawn) | 7 |  | 7 | 4.5 | 7.8 | 2 | 2 | 3 |  | 9.8 and 7 |
| CCCCn1c2c(c(=O)c3cc(Cl)ccc31)C(=O)CC(c1ccc(C(F)(F)F)cc1)C2 (stereo not drawn) | -0.2 | 0.4 | -0.2 |  |  |  |  |  |  |  |
| O=C1CC2(CCCCC2)Cc2nc3ccc(Cl)cc3c(O)c21 | 0 | 0.2 | 0.6 |  |  |  |  |  |  |  |
| O=C1CC(c2ccccc2C(F)(F)F)Cc2nc3ccc(Cl)cc3c(O)c21 (stereo not drawn) | 8.5 | 8.3 | 0.7 |  |  |  |  |  |  |  |
| CCN(CC)CC(C)(C)C/N=C1\CC(c2cc(OC)c(OC)c(OC)c2)Cc2c1c(=O)c1cc(Cl)ccc1n2O (stereo not drawn) | 0.7 | 4.7 | 0.5 |  |  |  |  |  |  |  |
